Columns and labels:
Format in all cases: functional, cell-based
[1] = system: SK-OV-3; assay: Cytotoxicity against human SKOV3 cells
How it was run: (§1)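 Cells were kept in McCoy's 5A with 10% FBS and 2 mM L-glutamine at 37 °C and 5% CO2. About 4000 cells per well were plated and left to adhere overnight. Compounds from 50 mM DMSO stocks were diluted in medium (dilution series 100 µM to 0.1 pM, before addition) and added in duplicate. After 72 h, viability was read by CellTiter-Glo luminescence at room temperature.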

[2] = system: HT-29; assay: Cytotoxicity against human HT-29 cells; how it was run: as §1
[3] = system: COLO-829; assay: Cytotoxicity against human COLO829 cells; how it was run: as §1

COc1cc(O)c2c(c1)[C@H]1O[C@@H]1CCCC(=O)CCC[C@H](C)OC2=O
IC50 [1]: > 100000 nM

C[C@H]1C/C=C/[C@@H](O)[C@@H](O)CC[C@H]2O[C@@H]2c2cc(O)cc(O)c2C(=O)O1
IC50 [2]: > 100000 nM
IC50 [1]: > 100000 nM
IC50 [3]: > 100000 nM

C[C@H]1C/C=C\C(=O)[C@@H](O)[C@@H](O)C[C@H]2O[C@@H]2c2cc(O)cc(O)c2C(=O)O1
IC50 [2]: 100 nM
IC50 [1]: 1800 nM
IC50 [3]: 38 nM

COc1cc(O)c2c(c1)[C@H]1O[C@@H]1C[C@H](O)[C@H](O)C(=O)/C=C\C[C@H](C)OC2=O [HYPOTHEMYCIN]
IC50 [2]: 150 nM
IC50 [1]: 5900 nM
IC50 [3]: 70 nM

Reference: ChEMBL document CHEMBL1158082, “Cytotoxic hypothemycin analogues from Hypomyces subiculosus” (J Nat Prod, 2006)
